According to PMC9056317 (RSC Advances, 2020):
pIC50: −log10 of the molar value. Read-outs that look alike come from different tables or passages of the source.

Columns and labels:
[1] = tested on: HCMV (Towne-BAC-GFP strain); assay type: cell-based, human cytomegalovirus; settings: HFF-1 cells pre-treated with 10 μM compound for 1 hour, HCMV MOI 3.0
Procedure, shortened: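 HFF-1 cells were grown in DMEM with 10% FBS, sodium pyruvate and L-glutamine at 37 °C, 5% CO2. They were pre-treated for 1 h with test compound or DMSO control, then infected with Towne-BAC-GFP HCMV. GFP-positive infected cells were quantified by fluorescence microscopy.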

HFF-1 cells = assay: Cytotoxic assessment on HFF cells by trypan blue exclusion assay; assay type: cell-based, human; settings: 2× the IC50 concentrations, maintained on cells for 5 days
Procedure, shortened: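 Confluent HFF-1 cells (DMEM, 10% FBS, 37 °C, 5% CO2) were treated with test compound or left untreated, then infected with HCMV (MOI 3.0) or left uninfected. At day 5, cells were trypsinised and mixed 1:1 with 0.4% trypan blue. Percent viable cells was read on an automated cell counter. Three independent experiments, SEM.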

[2] = tested on: human glioblastoma cell line GBM6; assay: GBM6 proliferation MTT assay; assay type: cell-based; settings: for anti-proliferative activity in GBM6: 100 μM, MTT 72 hours after treatment; for pIC50: Homo sapiens
Procedure, shortened: (§1)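 GBM6 cells (DMEM, 10% FBS, 37 °C, 5% CO2) were plated at 1000 per well and incubated overnight, then the medium was replaced with test compound for 72 h. MTT was added for 4 h at 37 °C, and formazan was dissolved in DMSO. A570 was read with a 630 nm reference. Single-dose screen: n = 3, normalised to control. IC50: 0.78–100 μM, non-linear regression of survival %.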

MDA MB 231 cells = assay: MDA MB 231 proliferation MTT assay; assay type: cell-based; settings: for anti-proliferative effect in MDA MB 231: 100 μM, data not shown; for pIC50: Homo sapiens, MDA-MB-231, 72 h, read-out: IC50 in MDA MB 231
Procedure, shortened: as §1, with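 “MDA MB 231” for “GBM6”, “CO2, split every 3–4 days)” for “CO2)”, “2000” for “1000”, “reference.” for “reference. Single-dose screen: n = 3, normalised to control.”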

[3] = tested on: HCMV (Towne-BAC-GFP) strain; settings: read-out: reported IC50; reported value used to validate the assay; cited from earlier work
[4] = GBM6, 72 h, read-out: IC 50 in GBM6
[5] = GBM6, read-out: IC50 (highest cytotoxicity)

FC1C(c2ccc(Cl)cc2)=NOC12CCCO2 (stereo not drawn) [4d, 3-(4-Chlorophenyl)-4-fluoro-1,6-dioxa-2-azaspiro[4.4]non-2-ene]
reduction in GFP levels (mean fluorescence intensity, MFI) [1]: significant reduction in MFI | cytotoxicity on HFF cells (HFF-1 cells): did not show significant cytotoxicity

O=[N+]([O-])c1ccc(C2=NOC3(CCCO3)C2F)cc1 (stereo not drawn) [4h, 4-Fluoro-3-(4-nitrophenyl)-1,6-dioxa-2-azaspiro[4.4]non-2-ene]
reduction in GFP levels (mean fluorescence intensity, MFI) [1]: significant reduction in MFI

FC1C(c2ccccc2)=NOC12CCCCO2 (stereo not drawn) [4i, 4-Fluoro-3-phenyl-1,6-dioxa-2-azaspiro[4.5]dec-2-ene]
reduction in GFP levels (mean fluorescence intensity, MFI) [1]: significant reduction in MFI

FC1C(c2ccc(Br)cc2)=NOC12CCCCO2 (stereo not drawn) [4l, 3-(4-Bromophenyl)-4-fluoro-1,6-dioxa-2-azaspiro[4.5]dec-2-ene]
anti-proliferative activity in GBM6 [2]: robust anti-proliferative activity | pIC50 [2, 4]: 4.44 | pIC50 [2, 5]: 4.10 to 4.44 | anti-proliferative effect in MDA MB 231 (MDA MB 231 cells): highest anti-proliferative effect | pIC50 (MDA MB 231 cells): 4.17

FC1C(c2ccc(C(F)(F)F)cc2)=NOC12CCCCO2 (stereo not drawn) [4n, 4-Fluoro-3-(4-(trifluoromethyl)phenyl)-1,6-dioxa-2-azaspiro[4.5]dec-2-ene]
reduction in GFP levels (mean fluorescence intensity, MFI) [1]: significant reduction in MFI | cytotoxicity on HFF cells (HFF-1 cells): did not show significant cytotoxicity

O=[N+]([O-])c1ccc(C2=NOC3(CCCCO3)C2F)cc1 (stereo not drawn) [4o, 4-Fluoro-3-(4-nitrophenyl)-1,6-dioxa-2-azaspiro[4.5]dec-2-ene]
reduction in GFP levels (mean fluorescence intensity, MFI) [1]: significant reduction in MFI

O=C1CCC2(ON=C(c3c(Cl)cccc3Cl)C2F)O1 (stereo not drawn) [5f, 3-(2,6-Dichlorophenyl)-4-fluoro-1,6-dioxa-2-azaspiro[4.4]non-2-en-7-one]
anti-proliferative activity in GBM6 [2]: robust anti-proliferative activity | pIC50 [2, 4]: 4.36 | pIC50 [2, 5]: 4.10 to 4.44 | anti-proliferative effect in MDA MB 231 (MDA MB 231 cells): highest anti-proliferative effect | pIC50 (MDA MB 231 cells): 4.10

Nc1nc(O)c2ncn(COC(CO)CO)c2n1 [GCV, ganciclovir]
pIC50 [3]: 5.28
